Measured values taken from ChEMBL document CHEMBL2440111, “Overcoming doxorubicin-resistance in the NCI/ADR-RES model cancer cell line by novel anthracene-9,10-dione derivatives” (Bioorg Med Chem Lett, 2013).
Active and inactive are the calls of the source. The calls are words filed in the database; no cut-off is given here.

How the values were obtained:
OVCAR-8 [1] = assay: Antiproliferative activity against human OVCAR8 cells at 20 uM after 72 hrs by MTT assay; type: functional; conditions: OVCAR-8, 72 h
Summary of the method: (§1)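 Each cell line in the panel was treated with 20 µM compound, with doxorubicin as reference. Exponentially growing cells were grown at 37 °C in 5% CO2. MTT read-out served as a surrogate of viable cell number, expressed as % inhibition versus an untreated control. Values are mean ± SD of three independent experiments.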

[2] = Antiproliferative activity against human Caov3 cells at 20 uM after 72 hrs by MTT assay; type: functional; conditions: Caov-3, 72 h; summary of the method: as §1
U2OS [3] = assay: Antiproliferative activity against human U2OS cells at 20 uM after 72 hrs by MTT assay; type: functional; summary of the method: as §1
MIA PaCa-2 [4] = assay: Antiproliferative activity against human MIAPaCa2 cells at 20 uM after 72 hrs by MTT assay; type: functional; conditions: MIA PaCa-2, 72 h; summary of the method: as §1
BXPC-3 [5] = assay: Antiproliferative activity against human BxPC3 cells at 20 uM after 72 hrs by MTT assay; type: functional; conditions: BXPC-3, 72 h; summary of the method: as §1
DU-145 [6] = assay: Antiproliferative activity against human DU145 cells at 20 uM after 72 hrs by MTT assay; type: functional; conditions: DU-145, 72 h; summary of the method: as §1
PC-3 [7] = assay: Antiproliferative activity against human PC3 cells at 20 uM after 72 hrs by MTT assay; type: functional; conditions: PC-3, 72 h; summary of the method: as §1
[8] = Antiproliferative activity against human […] cells at 20 uM after 72 hrs by MTT assay; type: functional; summary of the method: as §1
LNCaP [9] = assay: Antiproliferative activity against human LNCAP cells at 20 uM after 72 hrs by MTT assay; type: functional; summary of the method: as §1
NCI/ADR-RES [10] = assay: Antiproliferative activity against human NCI/ADR-RES cells at 20 uM after 72 hrs by MTT assay; type: functional; summary of the method: as §1
OVCAR-8 [11] = assay: Antiproliferative activity against human OVCAR8 cells at 20 uM after 72 hrs by MTT assay in presence of N-acetylcysteine; type: functional, cell-based
U2OS [12] = assay: Antiproliferative activity against human U2OS cells after 72 hrs by MTT assay; type: functional, cell-based
Summary of the method: (§2)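 Cells kept in exponential growth at 37 °C in humidified 5% CO2 with 2 mM L-glutamine, mycoplasma-checked. Compounds were applied over a dose range and viability was read by MTT relative to an untreated control. IC50 is the concentration giving a 50% decrease in viability. Values are mean ± SD of three independent experiments.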

[13] = Antiproliferative activity against human […] cells after 72 hrs by MTT assay; type: functional, cell-based; summary of the method: as §2
LNCaP [14] = assay: Increase of cleaved caspase-9 level in human LNCAP cells at 3 uM after 24 hrs by Western blot analysis; type: functional, cell-based
Summary of the method: (§3)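 LNCaP cells were treated for 24 h, then lysed. Equal protein was run on 12% SDS-PAGE and blotted to PVDF. Membranes were blocked 1 h in 5% skim milk/TBS-0.1% Tween and probed overnight at 4 °C with anti-p53 or anti-caspase-9. A secondary antibody and ECL detection followed, with GAPDH as loading control.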

DU-145 [15] = assay: Antiproliferative activity against human DU145 cells after 72 hrs by MTT assay; type: functional, cell-based; conditions: DU-145, 72 h; summary of the method: as §2
NCI/ADR-RES [16] = assay: Antiproliferative activity against human NCI/ADR-RES cells at 20 uM after 72 hrs by MTT assay in presence of N-acetylcysteine; type: functional
Summary of the method: (§4)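 NCI/ADR-RES cells were pretreated for 2 h with 5 mM N-acetylcysteine or glutathione. Compound at 20 µM was then added for 72 h, with doxorubicin as positive control. Percent inhibition was measured by MTT.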

LNCaP [17] = assay: Antiproliferative activity against human LNCAP cells after 72 hrs by MTT assay; type: functional, cell-based; summary of the method: as §2
BXPC-3 [18] = assay: Antiproliferative activity against human BxPC3 cells after 72 hrs by MTT assay; type: functional, cell-based; conditions: BXPC-3, 72 h; summary of the method: as §2
LNCaP [19] = assay: Up-regulation of p53 expression in human LNCAP cells at 3 uM after 24 hrs by Western blot analysis; type: functional, cell-based; summary of the method: as §3
OVCAR-8 [20] = assay: Antiproliferative activity against human OVCAR8 cells after 72 hrs by MTT assay; type: functional, cell-based; conditions: OVCAR-8, 72 h; summary of the method: as §2
NCI/ADR-RES [21] = assay: Antiproliferative activity against human NCI/ADR-RES cells at 20 uM after 72 hrs by MTT assay in presence of glutathione; type: functional; summary of the method: as §4
OVCAR-8 [22] = assay: Antiproliferative activity against human OVCAR8 cells at 20 uM after 72 hrs by MTT assay in presence of glutathione; type: functional, cell-based
NCI/ADR-RES [23] = assay: Antiproliferative activity against human NCI/ADR-RES cells after 72 hrs by MTT assay; type: functional, cell-based; summary of the method: as §2
[24] = Antiproliferative activity against human Caov3 cells after 72 hrs by MTT assay; type: functional, cell-based; conditions: Caov-3, 72 h; summary of the method: as §2
PC-3 [25] = assay: Antiproliferative activity against human PC3 cells after 72 hrs by MTT assay; type: functional, cell-based; conditions: PC-3, 72 h; summary of the method: as §2
MIA PaCa-2 [26] = assay: Antiproliferative activity against human MIAPaCa2 cells after 72 hrs by MTT assay; type: functional, cell-based; conditions: MIA PaCa-2, 72 h; summary of the method: as §2
NCI/ADR-RES [27] = assay: Cell cycle arrest in human NCI/ADR-RES cells assessed as accumulation at S phase at 10 uM after 24 hrs using propidium iodide staining by flow cytometry (reference value: 14%); type: functional
NCI/ADR-RES [28] = assay: Inhibition of colony formation in human NCI/ADR-RES cells at 1 uM after 24 hrs; type: functional, cell-based
Summary of the method: (§5)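 NCI/ADR-RES cells were seeded at 100 cells/well and left to attach overnight. Serial compound dilutions were applied for 24 h, then washed out. Colonies grew in drug-free medium for 8-10 days and were fixed with 1% glutaraldehyde and stained with 2% crystal violet, 30 min each. Colonies were imaged and counted versus untreated control; values are means of ≥3 independent experiments.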

NCI/ADR-RES [29] = assay: Ratio of doxorubicin IC50 to compound IC50 for human NCI/ADR-RES cells; type: functional
NCI/ADR-RES [30] = assay: Cell cycle arrest in human NCI/ADR-RES cells assessed as accumulation at G2/M phase at 10 uM after 24 hrs using propidium iodide staining by flow cytometry (reference value: 35%); type: functional
NCI/ADR-RES [31] = assay: Inhibition of colony formation in human NCI/ADR-RES cells after 24 hrs; type: functional, cell-based; summary of the method: as §5
NCI/ADR-RES [32] = assay: Cell cycle arrest in human NCI/ADR-RES cells assessed as accumulation at G0/G1 phase at 10 uM after 24 hrs using propidium iodide staining by flow cytometry (reference value: 51%); type: functional

| SMILES | inhibition at 20 µM (OVCAR-8 [1]) [%] | inhibition at 20 µM [2] [%] | inhibition at 20 µM (U2OS [3]) [%] | inhibition at 20 µM (MIA PaCa-2 [4]) [%] | inhibition at 20 µM (BXPC-3 [5]) [%] | inhibition at 20 µM (DU-145 [6]) [%] | inhibition at 20 µM (PC-3 [7]) [%] | inhibition at 20 µM [8] [%] | inhibition at 20 µM (LNCaP [9]) [%] | inhibition at 20 µM (NCI/ADR-RES [10]) [%] | inhibition (OVCAR-8 [11]) | IC50 (U2OS [12]) [nM] | IC50 [13] [nM] | IC50 (DU-145 [15]) [nM] | inhibition at 20 µM (NCI/ADR-RES [16]) [%] | IC50 (LNCaP [17]) [nM] | IC50 (BXPC-3 [18]) [nM] | IC50 (OVCAR-8 [20]) [nM] | inhibition at 20 µM (NCI/ADR-RES [21]) [%] | inhibition (OVCAR-8 [22]) | also measured |
| --- | --- | --- | --- | --- | --- | --- | --- | --- | --- | --- | --- | --- | --- | --- | --- | --- | --- | --- | --- | --- | --- |
| Cc1ccc(S(=O)(=O)Oc2ccc(OCCOCCOCCO)c3c2C(=O)c2ccccc2C3=O)cc1 | 13.1 | 47.3 | 44.2 | 53.4 | 15.3 | 16.8 | 16.6 | 46.9 | 24.5 | 20.4 | Active | – | – | – | – | – | – | – | – | – | – |
| COc1cccc2c1C(=O)c1c(O)c3c(c(O)c1C2=O)C[C@@](O)(C(=O)CO)C[C@@H]3O[C@H]1C[C@H](N)[C@H](O)[C@H](C)O1 [DOXORUBICIN] | 86 | 92.6 | 90 | 88.1 | 96.2 | 80.6 | 6.9 | 83.5 | 85.8 | 41 | Active | 300 | 1500 | 200 | 13 | 200 | 400 | 600 | 21 | Active | Activity (LNCaP [14]): Active; Activity (LNCaP [19]): Active; IC50 (NCI/ADR-RES [23]): > 20000 nM; IC50 [24]: < 100 nM; IC50 (PC-3 [25]): 1000 nM; IC50 (MIA PaCa-2 [26]): < 100 nM |
| Cc1ccc(S(=O)(=O)Oc2ccc(OCCOCCOCCOCCO)c3c2C(=O)c2ccccc2C3=O)cc1 | 5.5 | 48.2 | 41.9 | 29.5 | 11.8 | 21.6 | 23.7 | 47.8 | 40.3 | 1.7 | – | – | – | – | – | – | – | – | – | – | – |
| Cc1ccc(S(=O)(=O)Oc2ccc(NCc3ccc(N)cc3)c3c2C(=O)c2ccccc2C3=O)cc1 | 85.4 | 85.7 | 92.3 | 91.1 | 94 | 87.2 | 75.8 | 75.1 | 88.9 | 80.5 | Active | 2800 | 3800 | 5400 | > 60 | 400 | 1800 | 3500 | > 60 | Active | inhibition at 10 µM (NCI/ADR-RES [27]): 25%; inhibition (NCI/ADR-RES [28]): Active; Activity (LNCaP [14]): Active; Activity (LNCaP [19]): inactive; Ratio IC50 (NCI/ADR-RES [29]): > 25; inhibition at 10 µM (NCI/ADR-RES [30]): 55%; IC50 (NCI/ADR-RES [31]): 500 nM; inhibition (NCI/ADR-RES [31]): Dose-dependent effect; inhibition at 10 µM (NCI/ADR-RES [32]): 30%; IC50 (NCI/ADR-RES [23]): 800 nM; IC50 [24]: 2500 nM; IC50 (PC-3 [25]): 6500 nM; IC50 (MIA PaCa-2 [26]): 2700 nM |
| O=C1c2ccccc2C(=O)c2c(OCCOCCOCCO)ccc(OCCOCCOCCO)c21 | 37.4 | 16.3 | 11.1 | 36.1 | 17.5 | 17.7 | 16.4 | 6.4 | 38.2 | 41.5 | – | – | – | – | – | – | – | – | – | – | – |
| Cc1ccc(S(=O)(=O)Oc2ccc(NCc3ccc(Cl)cc3)c3c2C(=O)c2ccccc2C3=O)cc1 | 64.4 | 84.6 | 66.1 | 80.6 | 85.2 | 69.1 | 81.2 | 63.5 | 79.9 | 80.4 | Active | 4800 | 4000 | 6500 | > 60 | 2400 | 2400 | 4400 | > 60 | Active | inhibition (NCI/ADR-RES [31]): Dose-dependent effect; IC50 (NCI/ADR-RES [23]): 2200 nM; IC50 [24]: 2500 nM; IC50 (PC-3 [25]): > 20000 nM; IC50 (MIA PaCa-2 [26]): 4500 nM |
| COc1ccc(CNc2ccc(OS(=O)(=O)c3ccc(C)cc3)c3c2C(=O)c2ccccc2C3=O)cc1 | 58.2 | 83.1 | 59.8 | 81.4 | 91.5 | 62.2 | 46.2 | 53.3 | 78.7 | 77.8 | Active | 4500 | > 20000 | 2200 | > 60 | 900 | 600 | 8000 | > 60 | Active | inhibition (NCI/ADR-RES [31]): Dose-dependent effect; IC50 (NCI/ADR-RES [23]): 1200 nM; IC50 [24]: 1800 nM; IC50 (PC-3 [25]): 8000 nM; IC50 (MIA PaCa-2 [26]): 1900 nM |
| Cc1ccc(S(=O)(=O)Oc2ccc(OCCOCCO)c3c2C(=O)c2ccccc2C3=O)cc1 | 8.5 | 42.7 | 43 | 35.9 | 14.5 | 9 | 9.9 | 31.4 | 26.7 | 15.3 | Active | – | – | – | – | – | – | – | – | Active | – |
| O=C1c2ccccc2C(=O)c2c(OCCOCCO)ccc(OCCOCCO)c21 | 3.4 | 7.3 | 32.4 | 31.1 | 23.1 | 10 | 10.6 | 44.3 | 46.9 | 46.4 | – | – | – | – | – | – | – | – | – | – | – |
